Screens from PubChem.
A selection: hits, their analogues and other compounds. The true share with any hit is near 2.2%.
DENV2 CPE: inhibitors of DENV2 cytopathic effect, primary screen, cell-based, plate reader, single concentration | DENV2-infected cells, cytopathic effect rescue | CPE inhibition, % at 9.99 µM | 350,000 compounds, 1.7% hits; in the data active means CPE inhibition above about 20%, passing the limit was not always enough; inconclusive means no clear call, values can overlap the other calls; tested in BHK-21 cells
Statin myotox sup: suppressors of statin myotoxicity in C2C12 myotubes, primary screen, cell-based, single point, plate reader. C2C12 myotubes + simvastatin, ATP luminescence, 48 h; scaled: DMSO 0, geranylgeraniol control 100. rescue of ATP level, % at 7.49 µM. 330,000 compounds, 0.78% hits. AID 602340, 2012;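 active means mean ATP rescue above about 67%, or every replicate alone reaching that limit, limit read from the data, passing the limit was not always enough; inconclusive means no clear call, values can overlap the other calls; inactive means mean under the limit and some replicate under it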;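 further: myotubes were challenged with 10 µM simvastatin during compound exposure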
E-sel inducer: E-selectin induction in HUVECs, primary screen, imaging, HUVEC, immunofluorescence imaging, single point; 260,000 compounds, 0.37% hits; normalized: neutral wells 0, TNF-alpha wells 100; activation, % at 7.58 µM;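 active means mean E-selectin-positive cell signal at least 10% of the positive control, reached in at least 60% of replicates, without over 20% cell loss; inconclusive means no rule given, readout overlaps actives, possibly toxicity-flagged; inactive means the rest, including those meeting only one limit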
Target sequence (P16581 whole entry, looked up): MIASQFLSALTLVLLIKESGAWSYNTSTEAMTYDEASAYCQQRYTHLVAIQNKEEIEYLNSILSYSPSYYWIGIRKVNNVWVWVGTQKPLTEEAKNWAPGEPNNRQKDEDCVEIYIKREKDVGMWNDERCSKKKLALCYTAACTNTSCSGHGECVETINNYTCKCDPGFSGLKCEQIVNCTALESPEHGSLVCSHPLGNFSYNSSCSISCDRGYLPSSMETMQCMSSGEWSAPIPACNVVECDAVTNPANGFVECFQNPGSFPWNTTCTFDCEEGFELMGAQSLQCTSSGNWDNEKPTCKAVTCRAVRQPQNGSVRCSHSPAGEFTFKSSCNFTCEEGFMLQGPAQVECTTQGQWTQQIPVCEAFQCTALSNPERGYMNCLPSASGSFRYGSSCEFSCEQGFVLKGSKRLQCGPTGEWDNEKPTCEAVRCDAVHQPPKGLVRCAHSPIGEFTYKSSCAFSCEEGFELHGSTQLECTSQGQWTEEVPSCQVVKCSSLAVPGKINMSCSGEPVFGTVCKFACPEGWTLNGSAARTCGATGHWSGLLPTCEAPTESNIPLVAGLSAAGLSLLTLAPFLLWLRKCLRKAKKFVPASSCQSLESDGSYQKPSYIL
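Material: HUVEC primary endothelial cells; Amount: 3,000 cells per well; Dosing: single concentration; Medium: EGM-2 growth medium on 0.1% gelatin-coated wells; Read-out basis: percent E-selectin-positive cells; Signal: immunofluorescence imaging; Control set: TNF-alpha, DMSO.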
A number is an active result; 0 = inactive; ? = inconclusive; - = not tested or not shown.

SMILES | DENV2 CPE | Statin myotox sup | E-sel inducer
C[C@H]1CN([C@@H](C)CO)C(=O)c2cccc(NS(=O)(=O)c3ccc(F)cc3)c2O[C@H]1CN(C)S(=O)(=O)c1cccs1 | 0 | 0 | 235
CC(C)CC#Cc1ccc([C@@H]2[C@@H](CO)N3C(=O)CN(C(=O)c4cccc(F)c4)C[C@@H]23)cc1 | 0 | - | 0
C[C@H](CO)N1C[C@H](C)[C@H](CN(C)C(=O)CCC(F)(F)F)OCc2ccccc2-c2c(n(C)c3ccccc23)C1=O | 0 | 0 | 0
C[C@H](CO)N1C[C@H](C)[C@H](CN(C)C)Oc2ccc(NC(=O)c3ccncc3)cc2C1=O | 0 | 0 | -
CC(C)NC(=O)N1[C@H](CO)[C@@H](c2ccccc2)C12CN(C(=O)Cc1cccnc1)C2 | 31.4 | - | 0
COc1cc(C(=O)Nc2ccc3c(c2)OCO3)ccc1-n1cnnn1 | - | 0 | -
O=C(Cc1ccccc1)N[C@H]1CC[C@@H](CC(=O)N2CCOCC2)O[C@@H]1CO | 0 | 0 | 0
COc1ccc(CN(C)C[C@@H]2OCCCC[C@@H](C)Oc3ccc(NS(=O)(=O)c4c(C)noc4C)cc3C(=O)N([C@@H](C)CO)C[C@H]2C)cc1 | ? | - | 0
CCCNC(=O)N(C)C[C@@H]1Oc2ncc(C#Cc3ccncc3)cc2C(=O)N([C@H](C)CO)C[C@@H]1C | 0 | 0 | 0
CCOC(=O)C1(Cc2cccc(OC)c2)CCN(Cc2cccnc2)CC1 | 0 | 0 | 0
CCOC(=O)CNc1c(-c2ccccc2)nc2ccc(Cl)cn12 | - | 98 | -
CCOC(=O)c1cc(NC(=O)NCc2ccco2)c(C)nc1C | - | 83 | -
Cc1cccc(CN2C(=O)NC(c3ccccc3)(c3ccccc3)C2=O)c1 | 0 | 0 | 0
C[C@H](CO)N1C[C@H](C)[C@@H](CN(C)C(=O)Nc2ccc(C(F)(F)F)cc2)OCCCC[C@H](C)Oc2ccc(NS(=O)(=O)c3ccc(F)cc3)cc2C1=O | 95 | - | -
COC(=O)C[C@H]1C[C@@H]2c3cc(NC(=O)Nc4ccccc4)ccc3O[C@@H]2[C@H](CO)O1 | 0 | 0 | 0
CN=C1SC(CC(=O)Nc2sc(C)c(C)c2C(=O)OC)C(=O)N1C (centres undefined) | - | 0 | -
C[C@@H]1CCCCO[C@H](CN(C)C(=O)c2ccncc2)[C@@H](C)CN([C@@H](C)CO)C(=O)c2cc(NS(C)(=O)=O)ccc2O1 | 0 | - | 0
CC(C)NC(=O)N(C)C[C@H]1OCCCC[C@H](C)Oc2ccc(NC(=O)c3ccncc3)cc2C(=O)N([C@@H](C)CO)C[C@@H]1C | - | 0 | 0
CN1c2ccc(C#Cc3cccnc3)cc2[C@@H]2[C@@H](CCN2C(=O)C2CCC2)[C@H]1CO | 0 | - | 63.5
COC(=O)C1=C(C)N(Cc2cccc(C(F)(F)F)c2)C(=NCc2ccc(C(F)(F)F)cc2)NC1c1ccccc1C(F)(F)F (centres undefined) | 27.6 | - | 0
CN(C)C(=O)[C@H]1[C@H](CO)[C@H]2Cn3c(ccc(C4=CCCCC4)c3=O)[C@@H]1N2Cc1ccncc1 | 36 | 0 | 0
C[C@H](CO)N1C[C@H](C)[C@H](CN(C)Cc2ccc(C(F)(F)F)cc2)Oc2c(NS(=O)(=O)c3cn(C)cn3)cccc2C1=O | 0 | 0 | 0
C[C@H]1CCCCO[C@@H](CN(C)C)[C@@H](C)CN([C@@H](C)CO)C(=O)c2cc(NC(=O)NC3CCCCC3)ccc2O1 | 0 | 0 | 0
Cc1ccc(SCCNC(=S)Nc2cc(C)cc(C)c2)cc1 | - | 117.2 | -
C[C@H](NC(=O)C[C@H]1CC[C@@H](NC(=O)Cc2ccccn2)[C@@H](CO)O1)c1ccccc1 | 0 | 0 | 0
SMILES | DENV2 CPE | Statin myotox sup | E-sel inducer
C[C@H]1CN([C@@H](C)CO)C(=O)c2cc(C#CCc3ccccc3)cnc2O[C@@H]1CN(C)C(=O)C1CCC1 | 0 | - | 0
CO[C@@H]1CN(C)C(=O)c2ccc(NC(=O)Nc3cc(F)ccc3F)cc2OC[C@H](C)NC[C@H]1C | 0 | 0 | 0
Cc1cccc(-c2ccc([C@H]3[C@H]4CN(CCC(F)(F)F)CCCCN4[C@H]3CO)cc2)c1 | - | - | 0
Cc1ccccc1OCCOC(=O)c1cc(S(=O)(=O)N2CCOCC2)ccc1C | 71.7 | 0 | -
C[C@H](CO)N1C[C@H](C)[C@H](CN(C)Cc2cncnc2)Oc2cc(C#CC3CCCC3)ccc2S1(=O)=O | 0 | 0 | 0
C[C@@H]1CN([C@H](C)CO)C(=O)c2cccc(NS(C)(=O)=O)c2O[C@H]1CN(C)Cc1ccc(C(=O)O)cc1 | 0 | 0 | -
C[C@H]1CN([C@@H](C)CO)C(=O)c2cccc(NC(=O)Nc3ccccc3)c2O[C@H]1CN(C)CC1CCCCC1 | 0 | 0 | 0
COc1ccc(Cn2nnnc2CN2CCOCC2)cc1 | - | 0 | -
C[C@@H]1CN([C@@H](C)CO)C(=O)c2ccccc2-c2ccccc2CO[C@H]1CN(C)C(=O)CCN(C)C | 0 | - | 0
CO[C@H]1CN(C)C(=O)c2cc(NC(=O)CC(F)(F)F)ccc2OC[C@H](C)N(C(=O)C2CC2)C[C@@H]1C | 0 | - | 0
CCCCCCCNC(=O)C1(CC2CC(c3ccc(Cl)cc3)=NO2)CCN(C(=O)c2ccccc2)CC1 (centres undefined) | 0 | 0 | 0
COc1ccc(CN2C(=O)CCC2(C)c2nnnn2Cc2ccccc2)cc1OC (centres undefined) | 0 | - | 0
N#CC1CN(Cc2ccccc2)CN(Cc2ccccc2)C1 | 0 | - | 0
COc1cccc(S(=O)(=O)N2C[C@@H](O)COC[C@H]3O[C@@H](CC(=O)Nc4ccccc4)CC[C@@H]32)c1 | 0 | 0 | 0
C[C@@H]1CN([C@H](C)CO)C(=O)c2cccc(N(C)C)c2O[C@H]1CN(C)S(=O)(=O)c1cccs1 | 0 | 0 | 0
N#C[C@@H]1[C@H](c2ccccc2-c2ccc(F)cc2)[C@@H](CO)N1C(=O)Cc1ccccc1 | 0 | - | 0
Cc1ccc(C(=O)Nc2ccc(N3CCN(S(C)(=O)=O)CC3)cc2)cc1C | 0 | - | -
COc1ccc(NC(=O)Nc2ccc3c(c2)C(=O)N([C@H](C)CO)C[C@H](C)[C@H](CN(C)C(=O)Nc2ccc(C(F)(F)F)cc2)OCCCC[C@H](C)O3)cc1 | 47.8 | - | 0
COc1ccc2c3c(n(C)c2c1)[C@@H](CO)N(C(=O)Nc1ccc(F)cc1)CC31CCN(S(=O)(=O)c2cccs2)CC1 | 0 | - | 0
C[C@H]1CN([C@@H](C)CO)C(=O)c2cc(-c3ccccc3F)cnc2O[C@@H]1CN(C)C(=O)C1CCC1 | 0 | 0 | 0
C[C@H](CO)N1C[C@H](C)[C@H](CN(C)S(=O)(=O)c2ccccc2)Oc2ccc(NC(=O)Nc3ccccc3)cc2CC1=O | 0 | 0 | 0
COCC#Cc1ccc2c(c1)O[C@@H](CN(C)S(=O)(=O)c1ccc(OC)cc1)[C@H](C)CN([C@@H](C)CO)S2(=O)=O | 0 | 0 | 0
CN1C(=O)c2cc(NC(=O)c3cccc(F)c3)ccc2OC[C@H]2O[C@@H](CC(=O)N3CCc4ccccc4C3)CC[C@H]21 | 31 | 0 | 0
C[C@@H]1CN([C@H](C)CO)C(=O)c2cc(N(C)C)ccc2O[C@H]1CN(C)Cc1ccc(C(=O)O)cc1 | 0 | 0 | 267
N#C[C@@H]1[C@@H](c2ccc(-c3cncnc3)cc2)[C@H](CO)N1C(=O)CN1CCOCC1 | 0 | 0 | 0
